Laboratory results: ChEMBL document CHEMBL1126036, “Quinolone antibacterial agents. Synthesis and structure-activity relationships of a series of amino acid prodrugs of racemic and chiral 7-(3-amino-1-pyrrolidinyl)quinolones. Highly soluble quinolone prodrugs with in vivo pseudomonas activity” (J Med Chem, 1992)
≈ marks a conversion by molar mass, not a printed value.

What was measured:
[1] = test system: DNA gyrase (Escherichia coli); experiment: In vitro concentration inhibiting DNA gyrase induced cleavage in Escherichia coli H560
Providencia rettgeri = experiment: In vitro antibacterial activity against gram negative Providencia rettgeri M-1771.; assay type: functional
Streptococcus pneumoniae [2] = experiment: In vivo potency against acute systemic infection in mouse caused by Streptococcus pneumoniae SV-1 on subcutaneous injection.; assay type: functional; settings: sc, read-out: PD50
Summary of the method: (§1)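 Acute systemic mouse infection. A single subcutaneous dose was injected at the time of challenge. Potency is reported as the median protective dose (PD50, mg/kg), determined by earlier published methods.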

Mus musculus [3] = experiment: In vivo potency against acute systemic infection in mouse caused by Escherichia coli Vogel on subcutaneous injection; assay type: functional; settings: sc, read-out: PD50
Summary of the method: as §1

Enterobacter cloacae [4] = experiment: In vitro antibacterial activity against gram negative Enterobacter cloacae MA 2646.; assay type: functional
Streptococcus pyogenes = experiment: In vitro antibacterial activity against gram positive Streptococcus pyogenes C-203.; assay type: functional
Escherichia coli [5] = experiment: In vitro antibacterial activity against gram negative Escherichia coli Vogel.; assay type: functional
Enterococcus faecalis = experiment: In vitro antibacterial activity against gram positive Enterococcus faecalis MGH-2.; assay type: functional
Klebsiella pneumoniae [6] = experiment: In vitro antibacterial activity against gram negative Klebsiella pneumoniae. MGH-2; assay type: functional
Streptococcus pneumoniae [7] = experiment: In vitro antibacterial activity against gram positive Streptococcus pneumoniae SV-1.; assay type: functional
Staphylococcus aureus [8] = experiment: In vitro antibacterial activity against gram positive Staphylococcus aureus UC76.; assay type: functional
[9] = Aqueous solubility; assay type: physicochemical; settings: water (aqueous); read-out: S
Summary of the method: (§2)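 Solubility was measured either from HPLC peak areas at equilibrium or by a conventional weight-per-volume method. All solutions were held for 24 h before measurement.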

Mus musculus [10] = experiment: In vivo potency against acute systemic infection in mouse caused by Streptococcus pneumoniae SV-1 on oral administration by gavage; assay type: functional; settings: read-out: PD50
Summary of the method: (§3)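 Acute systemic mouse infection. A single oral dose was given by gavage at the time of challenge. Potency is reported as the median protective dose (PD50, mg/kg), determined by earlier published methods.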

Mus musculus [11] = experiment: In vivo potency against acute systemic infection in mouse caused by Escherichia coli Vogel on oral administration by gavage; assay type: functional; settings: read-out: PD50
Summary of the method: as §3

Pseudomonas aeruginosa [12] = experiment: In vitro antibacterial activity against gram negative Pseudomonas aeruginosa UI-18.; assay type: functional
Staphylococcus aureus [13] = experiment: In vitro antibacterial activity against gram positive Staphylococcus aureus H-228.; assay type: functional
[14] = Solubility (at pH 4); assay type: physicochemical; settings: buffer, read-out: S
Summary of the method: as §2

Mus musculus [15] = experiment: In vivo potency against acute systemic infection in mouse caused by Streptococcus pneumoniae SV-1 on subcutaneous injection; assay type: functional; settings: sc, read-out: PD50
Summary of the method: as §1

[16] = Solubility (in 0.1 N HCl); assay type: physicochemical; settings: read-out: S
Summary of the method: as §2

[17] = Solubility (at pH 7.4); assay type: physicochemical; settings: buffer
Summary of the method: as §2

Pseudomonas aeruginosa [18] = experiment: In vitro antibacterial activity against gram negative Pseudomonas aeruginosa. UI-18; assay type: functional
Escherichia coli [19] = experiment: In vivo potency against acute systemic infection in mouse caused by Escherichia coli Vogel on oral administration by gavage.; assay type: functional; settings: read-out: PD50
Summary of the method: as §3

Mus musculus [20] = experiment: In vivo potency against acute systemic infection in mouse caused by Streptococcus pyogenes C-203 on subcutaneous injection; assay type: functional; settings: sc, read-out: PD50
Summary of the method: as §1

Escherichia coli [21] = experiment: In vivo potency against acute systemic infection in mouse caused by Escherichia coli vogel on subcutaneous injection.; assay type: functional; settings: sc, read-out: PD50
Summary of the method: as §1

Mus musculus [22] = experiment: In vivo potency against acute systemic infection in mouse caused by Pseudomonas aeruginosa UI-18 on oral administration by gavage.; assay type: functional; settings: read-out: PD50
Summary of the method: as §3

Streptococcus pneumoniae [23] = experiment: In vivo potency against acute systemic infection in mouse caused by Streptococcus pneumoniae SV-1 on oral administration by gavage.; assay type: functional; settings: read-out: PD50
Summary of the method: as §3

Mus musculus [24] = experiment: In vivo potency against acute systemic infection in mouse caused by Streptococcus pyogenes C-203 on oral administration by gavage; assay type: functional; settings: read-out: PD50
Summary of the method: as §3

Mus musculus [25] = experiment: In vivo potency against acute systemic infection in mouse caused by Pseudomonas aeruginosa. UI-18. on subcutaneous injection.; assay type: functional; settings: sc, read-out: PD50
Summary of the method: as §1

Escherichia coli [26] = experiment: In vitro antibacterial activity against gram negative Escherichia coli vogel; assay type: functional
Mus musculus [27] = experiment: In vivo potency against acute systemic infection in mouse caused by Escherichia coli vogel on subcutaneous injection; assay type: functional; settings: sc, read-out: PD50
Summary of the method: as §1

Mus musculus [28] = experiment: In vivo potency against acute systemic infection in mouse caused by Escherichia coli vogel on oral administration by gavage; assay type: functional; settings: read-out: PD50
Summary of the method: as §3

[29] = molecular target: DNA gyrase (Escherichia coli) (UniProt P0AES6+P0AES4); experiment: In vitro concentration inhibiting DNA gyrase induced cleavage in Escherichia coli H560.; assay type: functional
Summary of the method: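 DNA gyrase test run as described in earlier work. The value is the drug concentration (µg/mL) needed to cause DNA cleavage.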

Klebsiella pneumoniae [30] = experiment: In vitro antibacterial activity against gram negative Klebsiella pneumoniae MGH-2.; assay type: functional
Enterobacter cloacae [31] = experiment: In vitro antibacterial activity against gram negative Enterobacter cloacae MA 2646; assay type: functional

SMILES | MIC (Providencia rettgeri) [µg/mL] | ED50 (Streptococcus pneumoniae [2]) [mg/kg] | MIC (Enterobacter cloacae [4]) [µg/mL] | MIC (Streptococcus pyogenes) [µg/mL] | MIC (Escherichia coli [5]) [µg/mL] | MIC (Enterococcus faecalis) [µg/mL] | MIC (Klebsiella pneumoniae [6]) [µg/mL] | MIC (Streptococcus pneumoniae [7]) [µg/mL] | MIC (Staphylococcus aureus [8]) [µg/mL] | solubility [9] [µg/mL] | ED50 (Mus musculus [10]) [mg/kg] | MIC (Pseudomonas aeruginosa [12]) [µg/mL] | MIC (Staphylococcus aureus [13]) [µg/mL] | solubility [14] [µg/mL] | solubility [16] [µg/mL] | ED50 (Escherichia coli [19]) [mg/kg] | ED50 (Mus musculus [20]) [mg/kg] | ED50 (Escherichia coli [21]) [mg/kg] | ED50 (Mus musculus [24]) [mg/kg] | solubility ([17]; read-out: S) [µg/mL] | also measured
Cl.N[C@H]1CCN(c2c(F)cc3c(=O)c(C(=O)O)cn(C4CC4)c3c2F)C1.O | 0.006 | 7 | 0.013 | 0.013 | 0.006 | 0.025 | 0.003 | 0.013 | 0.003 | 17000 | 15 | 0.025 | 0.013 | – | – | – | – | – | – | – | Cleavage [1]: 0.1 µg/mL; ED50 (Mus musculus [3]): 0.2 mg/kg; ED50 (Mus musculus [11]): 1 mg/kg
Cl.NCCCC[C@H](N)C(=O)NC1CCN(c2nc3c(cc2F)c(=O)c(C(=O)O)cn3C2CC2)C1.O (stereo partly specified) | 25 | – | 12.5 | > 25 | 12.5 | > 25 | 25 | > 25 | 6.3 | > 300000 | 71 | – | 25 | > 600000 | > 200000 | – | – | – | – | – | ED50 (Mus musculus [15]): 70 mg/kg; solubility [17]: 70 µg/mL; MIC (Pseudomonas aeruginosa [18]): > 25 µg/mL
NC1CCN(c2nc3c(cc2F)c(=O)c(C(=O)O)cn3C2CC2)C1 (stereo unspecified) | 0.05 (≈ 0.15 µM) | 33 | 0.025 (≈ 0.0752 µM) | 0.2 (≈ 0.602 µM) | 0.013 (≈ 0.0391 µM) | 0.2 (≈ 0.602 µM) | 0.025 (≈ 0.0752 µM) | 0.2 (≈ 0.602 µM) | 0.013 (≈ 0.0391 µM) | – | – | 0.05 (≈ 0.15 µM) | 0.2 (≈ 0.602 µM) | – | – | 2 | 14 | 0.6 | 32 | – | Cleavage [1]: 1 µg/mL; ED50 (Mus musculus [22]): 7 mg/kg; ED50 (Streptococcus pneumoniae [23]): 58 mg/kg; ED50 (Mus musculus [25]): 3 mg/kg
CC(C)[C@H](N)C(=O)NC1CCN(c2nc3c(cc2F)c(=O)c(C(=O)O)cn3C2CC2)C1.Cl.O (stereo partly specified) | 1.6 | – | 0.4 | 1.6 | – | 1.6 | 1.6 | 1.6 | 0.4 | > 200000 | – | – | 1.6 | > 200000 | > 200000 | – | 27 | – | 76 | 80 | MIC (Escherichia coli [26]): 0.4 µg/mL; ED50 (Mus musculus [27]): 0.6 mg/kg; ED50 (Mus musculus [28]): 3 mg/kg; MIC (Pseudomonas aeruginosa [18]): 3.1 µg/mL
C[C@@H]1CN(c2c(F)c(N)c3c(=O)c(C(=O)O)cn(C4CC4)c3c2F)C[C@H](C)N1 [SPARFLOXACIN] | 0.2 (≈ 0.51 µM) | – | 0.025 (≈ 0.0637 µM) | 0.1 (≈ 0.255 µM) | 0.025 (≈ 0.0637 µM) | 0.1 (≈ 0.255 µM) | – | 0.05 (≈ 0.127 µM) | 0.025 (≈ 0.0637 µM) | 90 (≈ 229 µM) | 14 | 0.8 (≈ 2.04 µM) | 0.05 (≈ 0.127 µM) | 30 (≈ 76.5 µM) | 400 (≈ 1020 µM) | 1 | 17 | 0.2 | 17 | 10 (≈ 25.5 µM) | ED50 (Mus musculus [22]): 14 mg/kg; ED50 (Mus musculus [15]): 13 mg/kg; Cleavage [29]: 2.5 µg/mL; ED50 (Mus musculus [25]): 7 mg/kg; MIC (Klebsiella pneumoniae [30]): 0.05 µg/mL (≈ 0.127 µM)
Cl.Nc1c(F)c(N2CC[C@@H](N)C2)c(F)c2c1c(=O)c(C(=O)O)cn2C1CC1.O | 0.05 | 3.5 | – | 0.025 | 0.013 | 0.05 | – | 0.003 | 0.006 | 2800 | – | 0.02 | 0.025 | 2600 | 200 | 1.7 | 7.5 | 0.3 | 12 | 40 | Cleavage [29]: 0.1 µg/mL; MIC (Enterobacter cloacae [31]): 0.013 µg/mL; ED50 (Streptococcus pneumoniae [23]): 15 mg/kg; MIC (Klebsiella pneumoniae [30]): 0.025 µg/mL
Cl.N[C@@H](Cc1ccccc1)C(=O)NC1CCN(c2nc3c(cc2F)c(=O)c(C(=O)O)cn3C2CC2)C1.O (stereo partly specified) | 6.3 | 37 | 0.4 | 1.6 | 0.8 | 0.8 | – | 0.8 | 0.4 | > 200000 | 65 | 6.3 | 3.1 | > 100000 | 80000 | 2 | – | 0.4 | – | 60 | MIC (Klebsiella pneumoniae [30]): 3.1 µg/mL
